Active and inactive are the calls of the source. The calls are words filed in the database; no cut-off is given here.
Legend:
[1] = species on record: Homo sapiens; assay: Cytotoxicity against human MCF7:WS8 3D spheroid cells assessed as reduction in tumor spheroid size at 10 nM incubated for 14 days
[2] = cells; settings: Homo sapiens, MCF7:5C, 168 h, read-out: pIC50 (converted)
[3] = Antiproliferative activity against human MCF7:WS8 cells assessed as reduction in cell viability incubated for 5 days by Hoechst 33258 dye based assay; type: functional; settings: MCF7:WS8, 120 h
In short: (§1)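 Cells were seeded at 5000 per well; MCF7:WS8 had been estrogen-stripped for 2 days first. Compounds were serially diluted in DMSO, with 0.01% DMSO as vehicle. The medium was removed on day 5 (MCF7:WS8) or day 7 (MCF7:5C), and cells were lysed by freezing at −80 °C overnight. DNA was measured by Hoechst 33258 fluorescence. Maximum efficacy was normalized to vehicle (0%) and no cells (100%); at least three biological replicates.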

[4] = species on record: Homo sapiens; assay: Cytotoxicity against human MCF7:WS8 3D spheroid cells assessed as reduction in tumor cell viability at 10 nM incubated for 14 days by celltiter-glo 3D cell viability assay
[5] = molecular target: T1, Estrogen receptor (Homo sapiens, UniProt P03372); assay: Antagonist activity at ERalpha in human MCF7:WS8 cells incubated for 18 hrs by dual luciferase reporter gene assay relative to control; type: cell-based
T1 sequence (P03372 whole entry): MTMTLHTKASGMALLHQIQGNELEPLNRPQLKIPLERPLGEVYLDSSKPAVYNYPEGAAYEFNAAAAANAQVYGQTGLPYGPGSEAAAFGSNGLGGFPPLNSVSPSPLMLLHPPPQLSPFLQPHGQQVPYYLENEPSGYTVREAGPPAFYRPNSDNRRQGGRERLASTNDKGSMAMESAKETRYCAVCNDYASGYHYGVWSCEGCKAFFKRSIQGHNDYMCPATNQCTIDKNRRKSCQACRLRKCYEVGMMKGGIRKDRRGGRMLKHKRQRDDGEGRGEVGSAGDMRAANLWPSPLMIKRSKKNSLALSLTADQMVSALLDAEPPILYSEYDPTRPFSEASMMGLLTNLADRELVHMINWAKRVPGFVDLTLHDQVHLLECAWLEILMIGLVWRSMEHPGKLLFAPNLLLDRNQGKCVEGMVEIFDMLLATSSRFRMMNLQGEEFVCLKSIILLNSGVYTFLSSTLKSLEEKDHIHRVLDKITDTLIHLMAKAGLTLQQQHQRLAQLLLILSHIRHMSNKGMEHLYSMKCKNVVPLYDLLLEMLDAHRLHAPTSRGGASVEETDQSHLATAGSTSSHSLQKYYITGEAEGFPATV
In short: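 MCF7:WS8 cells were estrogen-deprived for 3 days (phenol red-free RPMI, stripped FBS), then plated and grown 24 h. They were co-transfected for 6 h with a 3×vitellogenin ERE-firefly luciferase plasmid and a pRL-TK Renilla plasmid. Compounds were given in competition with 1 nM E2 for 18 h, then dual luciferase was read.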

[6] = Antiproliferative activity against human MCF7:WS8 cells assessed as reduction in cell viability incubated for 5 days by Hoechst 33258 dye based assay relative to control; type: functional; settings: MCF7:WS8, 120 h
In short: as §1

[7] = molecular target: T1, Estrogen receptor; assay: Inhibition of ERalpha in human MCF7:WS8 cells assessed as increase in degradation of ERalpha incubated for 24 hrs by In-Cell Western assay; type: cell-based
In short: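 MCF7:WS8 cells were estrogen-stripped for 2 days and plated at 2.5 × 10^4 per well. ERα was detected by in-cell western (H10 antibody), with signal normalized to CellTag 700.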

[8] = molecular target: T2, Estrogen receptor (Homo sapiens) (UniProt P03372); assay: Inhibition of ERalpha in human MCF7:WS8 cells assessed as increase in degradation of ERalpha incubated for 24 hrs by In-Cell Western assay relative to control; type: cell-based
T2 sequence (whole entry): T1 sequence (P03372 whole entry)
In short: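 MCF7:WS8 cells were estrogen-stripped for 2 days and plated at 2.5 × 10^4 per well. After 48 h they were treated for 24 h. ERα was detected by in-cell western (H10 antibody), with signal normalized to CellTag 700.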

[9] = (§2) Antiproliferative activity against human MCF7:5C cells assessed as reduction in cell viability incubated for 7 days by Hoechst 33258 dye based assay relative to control; type: functional; settings: 168 h
In short: as §1

[10] = molecular target: T2, Estrogen receptor (Homo sapiens); assay: Induction of degradation of ERalpha in human MCF7:WS8 cells at 100 nM in presence of MG-132 incubated for 24 hrs by Western blot analysis; type: cell-based
[11] = species on record: Homo sapiens; assay: as §2; type: functional
In short: as §1

Row | Compound | IC50 [2] [nM] | IC50 [5] [nM] | IC50 [7] [nM] | Efficacy [8] [%] | Activity [10] | Activity [1] | IC50 [3] [nM] | Activity [4] | Emax [6] [%] | Emax [9] [%] | Emax [11]
1 | Cc1ccccc1C(=O)c1sc2cc(O)ccc2c1Oc1ccc(OC2CN(CCCF)C2)cc1 | 2.82 | 2.1 | 2.57 | 82 | – | Active | 0.145 | Active | 67 | 59 | –
2 | Cc1cc(O)ccc1C(=O)c1sc2cc(O)ccc2c1Oc1ccc(OCCN2CC(CF)C2)cc1 | 0.12 | 14 | 5.13 | 90 | – | – | 0.575 | – | 78 | 36 | –
3 | Cc1ccc(C(=O)c2sc3cc(O)ccc3c2Oc2ccc(OCCN3CC(CF)C3)cc2)c(C)c1 | 0.38 | 7.4 | 1.45 | 83 | – | – | 0.155 | – | 68 | 42 | –
4 | Cc1ccccc1C(=O)c1sc2cc(O)ccc2c1Oc1ccc(OCCN2CCCCC2)cc1 | – | – | – | – | – | – | 0.407 | – | 68 | – | inactive
5 | Cc1cc(F)cc(C)c1C(=O)c1sc2cc(O)ccc2c1Oc1ccc(OC2CN(C3CC3)C2)cc1 | 0.141 | 11 | 5.89 | 51 | – | – | 0.0631 | – | 62 | 16 | –
6 | O=C(c1ccc(OCCN2CCCCC2)cc1)c1c(-c2ccc(O)cc2)sc2cc(O)ccc12 [RALOXIFENE] | – | – | – | – | – | – | 2.4 | – | 69 | – | inactive

Second part, led by results:

Row | IC50 [2] [nM] | IC50 [5] [nM] | IC50 [7] [nM] | Efficacy [8] [%] | Activity [10] | Compound | Activity [1] | IC50 [3] [nM] | Activity [4] | Emax [6] [%] | Emax [9] [%] | Emax [11]
7 | 0.363 | 2.7 | 3.63 | 95 | – | Cc1cc(F)ccc1C(=O)c1sc2cc(O)ccc2c1Oc1ccc(OCCN2CC(CF)C2)cc1 | – | 0.251 | – | 77 | 52 | –
8 | 0.447 | 28 | 1.23 | 89 | – | O=C(c1ccc(F)cc1)c1sc2cc(O)ccc2c1Oc1ccc(OCCN2CC(CF)C2)cc1 | Active | 1.02 | Active | 67 | 46 | –
9 | – | – | – | – | Active | CCNCCc1ccc(CN(CC)c2cc(OC)ccc2[C@@H]2CCc3cc(O)ccc3C2)cc1 | – | – | – | – | – | –
10 | 0.263 | 1.9 | 0.257 | 81 | – | Cc1ccccc1C(=O)c1sc2cc(O)ccc2c1Oc1ccc(OCCN2CC(C)C2)cc1 | – | 0.0417 | – | 69 | 48 | –
11 | 0.182 | – | – | – | – | O=C(c1cccc(F)c1)c1sc2cc(O)ccc2c1Oc1ccc(OC2CN(CCCF)C2)cc1 | – | 0.141 | – | 70 | – | –
12 | 0.955 | 1.5 | 0.955 | 92 | – | Cc1ccccc1C(=O)c1sc2cc(O)ccc2c1Oc1ccc(OCCN2CC(CF)C2)cc1 | – | 1.07 | – | 72 | 40 | –

From ChEMBL document CHEMBL4354825, “Design and Synthesis of Basic Selective Estrogen Receptor Degraders for Endocrine Therapy Resistant Breast Cancer” (J Med Chem, 2019)
